Experimental data of several laboratories.
Protocols differ between the studies behind these lines.
Medium: plasma
Route: intravenous

`CCCC[C@@H]1NC(=O)[C@H](Cc2ccc(O)cc2)NC(=O)[C@@H]2CCCN2C(=O)[C@H](CC(=O)O)NC(=O)[C@H](C)NC(=O)[C@H](Cc2ccccc2)NC(=O)[C@@H]2CSCCC(=O)N3CN(CN(C3)C(=O)CCSC[C@@H](C(=O)N[C@@H](C)C(N)=O)NC1=O)C(=O)CCSC[C@H](NC(C)=O)C(=O)N[C@@H](CC(C)(C)C)C(=O)N1CCC[C@H]1C(=O)N[C@@H](CCC(=O)O)C(=O)N[C@H](CCCCNC(=O)CCc1cn(CCOCCOCCOCCOCCOCCOCCOCCOCCOCCOCCNC(=O)c3cc(C(=O)NCCOCCOCCOCCOCCOCCOCCOCCOCCOCCOCCn4cc(CCC(=O)NCCCC[C@H]5NC(=O)[C@H](CCC(=O)O)NC(=O)[C@@H]6CCCN6C(=O)[C@H](CC(C)(C)C)NC(=O)[C@@H](NC(C)=O)CSCCC(=O)N6CN7CN(C6)C(=O)CCSC[C@H](NC(=O)[C@H](Cc6ccc(O)cc6)NC(=O)[C@@H]6CCCN6C5=O)C(=O)N[C@@H](Cc5ccccc5)C(=O)N[C@@H](C)C(=O)N[C@@H](CC(=O)O)C(=O)N5CCC[C@H]5C(=O)N[C@@H](Cc5ccc(O)cc5)C(=O)N[C@@H](CCCC)C(=O)N[C@H](C(=O)N[C@@H](C)C(N)=O)CSCCC7=O)nn4)cc(C(=O)NCCOCCOCCOCCOCCOCCOCCOCCOCCOCCOCCn4cc(CCC(=O)N[C@H]5CSCCC(=O)N6CN7CN(C6)C(=O)CCSC[C@H](NC(=O)[C@@H](CC(=O)O)NC(=O)[C@H](Cc6cccc8ccccc68)NC(=O)[C@@H]6CCCN6C5=O)C(=O)N[C@@H](CCSC)C(=O)N[C@@H](CCCCNC(=N)N)C(=O)N[C@@H](CC(=O)O)C(=O)N[C@@H](Cc5c[nH]c6ccccc56)C(=O)N[C@@H](CO)C(=O)N[C@@H]([C@@H](C)O)C(=O)N5CCC[C@H]5C(=O)N5C[C@H](O)C[C@H]5C(=O)N[C@@H](Cc5c[nH]c6ccccc56)C(=O)N[C@H](C(N)=O)CSCCC7=O)nn4)c3)nn1)C(=O)N1CCC[C@H]1C(=O)N[C@@H](Cc1ccc(O)cc1)C(=O)N2` has a Vd of 1 L/kg (rat; 2 mg/kg).
For `C=CC(=O)Nc1cc(Nc2nccc(Nc3cc(Cl)c(F)cc3C(C)(C)O)n2)c(OC)cc1N1CC[C@@H](N(C)C)C1`, the Vd was 13.6 L/kg (Wistar rat; 3 mg/kg).
The Vd of `Cc1nc(Nc2ncc(C(=O)Nc3c(C)cccc3Cl)s2)cc(N2CCN(CCO)CC2)n1` is reported as 4.6 L (female Sprague-Dawley rat; 5 mg/kg).
With `COc1ccc2c(Cc3ccccc3F)c3n(c(=O)c2c1OC)CCc1cc2c(cc1-3)OCO2` the Vd was 0.32 L/kg (rat; 5 mg/kg).
With `Oc1c(Br)cc(Cl)c2cccnc12` the Vd was 21.3 L/kg (Sprague-Dawley rat; 2 mg/kg).
`COc1cc(F)ccc1-c1ncnc(Nc2cccc(C[S@](C)(=N)=O)c2)n1` gave a Vd of 1 L/kg (male Wistar rat).
`CN1CCC(c2ccccc2CC(C)(C)Nc2nc(N3CCOCC3)nc(-n3c(C(F)F)nc4ccccc43)n2)CC1` has a Vd of 23.7 L/kg (rat; 5 mg/kg, single dose).
With `C[C@]12CC[C@H](n3ccnc3)CC1=CC[C@@H]1[C@@H]2CC[C@]2(C)C(n3cnc4ccccc43)=CC[C@@H]12` the Vd was ~6 L/kg (Sprague-Dawley rat; 1 mg/kg).
`CCc1cc(C(=O)NC)c2nccc(N3CCc4c(cc(Cn5ccnc5)cc4-c4cn(C)nc4C(F)(F)F)C3=O)c2c1` gave a Vd of 1 L/kg (male Sprague-Dawley rat; 3 mg/kg).
With `Cc1noc(-c2cc3cc(-c4nc(C(=O)NCc5ccncc5)[nH]c4C)ccc3[nH]2)n1` the Vd was 1.5 L/kg (Sprague-Dawley rat; 1 mg/kg).
With `CCCC[C@@H]1NC(=O)[C@H](Cc2ccc(O)cc2)NC(=O)[C@@H]2CCCN2C(=O)[C@H](CC(=O)O)NC(=O)[C@H](C)NC(=O)[C@H](Cc2ccccc2)NC(=O)[C@@H]2CSCCC(=O)N3CN(CN(C3)C(=O)CCSC[C@@H](C(=O)N[C@@H](C)C(N)=O)NC1=O)C(=O)CCSC[C@H](NC(C)=O)C(=O)N[C@@H](CC(C)(C)C)C(=O)N1CCC[C@H]1C(=O)N[C@@H](CCC(=O)O)C(=O)N[C@H](CCCCNC(=O)CCc1cn(CCOCCOCCOCCOCCOCCC(=O)N[C@H]3CSCCC(=O)N4CN5CN(C4)C(=O)CCSC[C@H](NC(=O)[C@@H](CC(=O)O)NC(=O)[C@H](Cc4cccc6ccccc46)NC(=O)[C@@H]4CCCN4C3=O)C(=O)N[C@@H](CCSC)C(=O)N[C@@H](CCCCNC(=N)N)C(=O)N[C@@H](CC(=O)O)C(=O)N[C@@H](Cc3c[nH]c4ccccc34)C(=O)N[C@@H](CO)C(=O)N[C@@H]([C@@H](C)O)C(=O)N3CCC[C@H]3C(=O)N3C[C@H](O)C[C@H]3C(=O)N[C@@H](Cc3c[nH]c4ccccc34)C(=O)N[C@H](C(N)=O)CSCCC5=O)nn1)C(=O)N1CCC[C@H]1C(=O)N[C@@H](Cc1ccc(O)cc1)C(=O)N2` the Vd was 1 L/kg (rat; 2 mg/kg).
The Vd of `Oc1c(-n2ccnn2)cnn1-c1cc(N2CCOCC2)ncn1` is reported as 0.62 L/kg (male rat; 5 mg/kg).
The Vd of `CCCCCCCCCCCCCCCc1ccc(CP(=O)(O)O)cc1` is reported as 3.9 L/kg (male Sprague-Dawley rat; 5.8 mg/kg).
